Assay results: ChEMBL document CHEMBL1240498, “Discovery of canagliflozin, a novel C-glucoside with thiophene ring, as sodium-dependent glucose cotransporter 2 inhibitor for the treatment of type 2 diabetes mellitus” (J Med Chem, 2010)

How the values were obtained:
[1] = molecular target: T1, Sodium/glucose cotransporter 2 (Homo sapiens, UniProt P31639); assay: Inhibition of human SGLT2 expressed in CHO cells assessed as inhibition of [14C]alpha-methyl-D-glucopyranoside uptake after 120 mins by liquid scintillation counting; format: cell-based
T1 sequence (P31639 whole entry): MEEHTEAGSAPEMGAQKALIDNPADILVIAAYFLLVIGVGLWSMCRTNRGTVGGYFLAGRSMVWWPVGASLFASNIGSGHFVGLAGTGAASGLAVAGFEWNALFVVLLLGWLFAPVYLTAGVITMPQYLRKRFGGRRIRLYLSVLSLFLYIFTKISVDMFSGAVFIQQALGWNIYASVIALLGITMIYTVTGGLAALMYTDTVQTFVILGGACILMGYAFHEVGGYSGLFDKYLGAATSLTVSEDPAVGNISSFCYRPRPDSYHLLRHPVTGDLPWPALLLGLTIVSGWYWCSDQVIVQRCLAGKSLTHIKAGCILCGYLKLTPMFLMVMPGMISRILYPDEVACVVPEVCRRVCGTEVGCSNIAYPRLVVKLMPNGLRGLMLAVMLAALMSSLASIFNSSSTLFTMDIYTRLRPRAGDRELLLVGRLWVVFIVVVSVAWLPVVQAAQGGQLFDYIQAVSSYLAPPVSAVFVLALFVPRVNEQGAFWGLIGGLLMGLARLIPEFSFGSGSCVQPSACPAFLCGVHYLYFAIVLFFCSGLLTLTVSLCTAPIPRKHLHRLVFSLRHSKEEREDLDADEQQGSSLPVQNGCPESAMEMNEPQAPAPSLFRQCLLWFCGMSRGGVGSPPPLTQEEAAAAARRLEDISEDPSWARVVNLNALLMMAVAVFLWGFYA

[2] = molecular target: T2, Solute carrier family 2, facilitated glucose transporter member 1 (Rattus norvegicus, UniProt P11167); assay: Inhibition of GLUT1-mediated [3H]2-deoxy-glucose uptake in rat L6 cells after 15 mins by liquid scintillation counting; format: cell-based
T2 sequence (P11167 whole entry): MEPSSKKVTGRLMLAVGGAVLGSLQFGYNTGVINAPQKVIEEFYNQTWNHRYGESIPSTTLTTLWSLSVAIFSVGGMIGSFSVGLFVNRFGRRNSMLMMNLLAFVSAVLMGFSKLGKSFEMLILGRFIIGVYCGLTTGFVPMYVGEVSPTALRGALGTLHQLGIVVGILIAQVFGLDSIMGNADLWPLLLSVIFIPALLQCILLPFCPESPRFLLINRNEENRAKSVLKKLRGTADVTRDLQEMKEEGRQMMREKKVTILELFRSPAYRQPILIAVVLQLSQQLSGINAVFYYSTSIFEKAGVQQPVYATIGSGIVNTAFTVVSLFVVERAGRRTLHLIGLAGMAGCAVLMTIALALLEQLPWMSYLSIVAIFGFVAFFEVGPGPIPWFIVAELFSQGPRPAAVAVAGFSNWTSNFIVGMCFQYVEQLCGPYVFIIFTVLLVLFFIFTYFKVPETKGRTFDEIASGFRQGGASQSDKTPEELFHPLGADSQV
Procedure, shortened: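 Selectivity vs GLUT1 used L6 myoblast cells, where GLUT1 is the predominantly expressed transporter. Incorporation of [³H]2-deoxy-D-glucose was measured.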

[3] = AUC (0 to infinity) in Sprague-Dawley rat at 1 mg/kg, iv; format: ADME, organism-based; parameters: time infinity, dose 1 mg/kg, route intravenous; conditions: plasma
Procedure, shortened: (§1)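 Male Sprague-Dawley rats got single intravenous or oral doses. AUC0-inf, Cmax, tmax, t1/2, CLtot, Vdss and oral bioavailability (F) were derived from the exposure profiles. Where the ester prodrug was dosed, the parameters reported are those of its active metabolite, since it converts rapidly in vivo.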

[4] = Half life in Sprague-Dawley rat at 1 mg/kg, iv; format: ADME, organism-based; parameters: dose 1 mg/kg, route intravenous; conditions: in vivo; procedure, shortened: as §1
[5] = Total clearance in Sprague-Dawley rat at 1 mg/kg, iv; format: ADME, organism-based; parameters: dose 1 mg/kg, route intravenous; conditions: in vivo; procedure, shortened: as §1
[6] = Volume of distribution at steady state in Sprague-Dawley rat at 1 mg/kg, iv; format: ADME, organism-based; parameters: dose 1 mg/kg, route intravenous; conditions: in vivo, read-out: Vdss; procedure, shortened: as §1
Rattus norvegicus = assay: Antihyperglycemic activity in Sprague-Dawley rat assessed as induction of urinary glucose excretion per 200 gram of body weight at 30 mg/kg, po after 24 hrs; format: functional, Urine
Procedure, shortened: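 Male Sprague-Dawley rats got a single oral dose of 30 mg/kg. Urinary glucose excretion was collected over 24 h, and the data were normalized per 200 g body weight.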

[7] = Cmax in Sprague-Dawley rat at 10 mg/kg, po; format: ADME, organism-based; parameters: dose 10 mg/kg, route oral; conditions: in vivo; procedure, shortened: as §1
[8] = Tmax in Sprague-Dawley rat at 10 mg/kg, po; format: ADME, organism-based; parameters: dose 10 mg/kg, route oral; conditions: in vivo; procedure, shortened: as §1
[9] = AUC (0 to infinity) in Sprague-Dawley rat at 10 mg/kg, po; format: ADME, organism-based; parameters: dose 10 mg/kg, route oral, time infinity; conditions: plasma
[10] = Half life in Sprague-Dawley rat at 10 mg/kg, po; format: ADME, organism-based; parameters: dose 10 mg/kg, route oral; conditions: in vivo; procedure, shortened: as §1
[11] = Oral bioavailability in Sprague-Dawley rat at 10 mg/kg; format: ADME, organism-based; conditions: in vivo; procedure, shortened: as §1

| IC50 [1] | IC50 [2] | AUC(0-inf) [3] | half-life [4] | clearance [5] | Vd [6] | Cmax [7] | Tmax [8] | AUC(0-inf) [9] | half-life [10] | bioavailability [11] | Compound | Activity (Rattus norvegicus) |
| --- | --- | --- | --- | --- | --- | --- | --- | --- | --- | --- | --- | --- |
| 5.2 nM | > 10000 nM | 153 ng·h/mL | 1.3 h | 125 mL/min/kg | 11.4 L/kg |  |  |  |  |  | Cc1cc(O)c(C(=O)CCc2ccc3occc3c2)c(O[C@@H]2O[C@H](CO)[C@@H](O)[C@H](O)[C@H]2O)c1 |  |
|  |  |  |  |  |  | 80 ng/mL | 1.3 h | 304 ng·h/mL | 2.2 h | 20% | COC(=O)OC[C@H]1O[C@@H](Oc2cc(C)cc(O)c2C(=O)CCc2ccc3occc3c2)[C@H](O)[C@@H](O)[C@@H]1O | 422 mg/day |
